This is one part of a sample in which hits are shown more often than they occur.
ALR H2O2 inh = human ALR oxidase inhibition via reduced H2O2; P55789; purified ALR, DTT oxidation, H2O2 HRP-luminol luminescence; inhibition, % (test concentration not listed); 3.8% of 290,000 active; AID 485317;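 active = mean replicate inhibition above about 79%, with every replicate also reaching it, limit read from the data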
Target sequence (P55789 whole entry, looked up): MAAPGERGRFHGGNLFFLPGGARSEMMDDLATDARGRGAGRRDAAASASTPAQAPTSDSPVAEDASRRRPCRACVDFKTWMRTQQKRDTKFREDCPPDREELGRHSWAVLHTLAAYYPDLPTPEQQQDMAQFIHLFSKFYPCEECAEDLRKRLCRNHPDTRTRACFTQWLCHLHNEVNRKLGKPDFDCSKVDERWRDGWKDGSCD
N-glyco inh = blocks N-linked glycosylation in D54 reporter cells | 0.23% of 360,000 active | D54 ERlucT glycosylation luciferase reporter, 24 h; percent of 100 nM tunicamycin response | reporter increase, % at 12.5 µM | AID 588692;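 active = mean luciferase reporter signal, scaled so untreated is 0 and the glycosylation-blocking control 100, at or above a set limit in every replicate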;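 also: luciferase carries N-glycosylation sites so blocking glycosylation raises the light; 0% = median of neutral control wells and 100% = median of 100 nM tunicamycin wells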
T cell modulator = modulates CD8 T cell binding to vesicles; 2C CD8+ T cell-vesicle binding, flow cytometry; stronger effect = lower value; 0.068% of 330,000 active; response (vesicle binding), % at 7 µM;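 active = response, share of CD8 T cells binding vesicles, and their 90th percentile fluorescence all below set limits, cut at about 80% in these data, passing the limit was not always enough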;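 also: values below 100% mean blocked vesicle binding to the CD8+ T cells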
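System: murine 2C transgenic CD8+ T lymphocytes; also added: QL9-loaded Drosophila micro-vesicles; times: binding 1.5 h at 37 °C; measured by: flow cytometry, PE anti-B7-1 (FL2) versus Alexa647 anti-CD8 (FL8), PFA-fixed; control set: Peptide-free naked vesicles (low) and QL9 vesicles with 0.7% DMSO vehicle (high)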
Starred values were filed as active, the others as inactive; i = inactive; ? = inconclusive; · = not tested or not shown.

SMILES | ALR H2O2 inh | N-glyco inh | T cell modulator
Cc1onc(-c2ccccc2)c1-c1n[nH]c(=S)n1-c1ccc(C(=O)O)cc1 | 89* | 0 | 229
O=C1c2ccccc2NC(c2ccc(-c3cccc([N+](=O)[O-])c3)o2)N1O (configuration not stated) | 90* | 1 | 204
CCOC(=O)c1c(C)oc2c1c1c(c3ccccc32)OCN(Cc2cccnc2)C1 | · | 1 | ·
O=C(NCCC(=O)N1CCC2(CC1)NCCc1[nH]cnc12)c1cccc(Br)c1 | -1 | 2 | 356
c1cc2cn[nH]c2cc1NC1CCCCCC1 | 99* | 8 | 472
COc1cccc(C(=O)CSc2nccn2C)c1 | 15 | -1 | 322
CCOC(=O)C1CCN(Cc2ccc(F)c(F)c2)CC1 | 0 | 1 | 197
CCOc1ccc(/C=N\NC(=O)CC(=O)NCCc2ccccc2)cc1 | -21 | -2 | 366
COc1ccc(NC(=O)c2sc3nc(N4CCOCC4)c4c(c3c2N)CCCC4)c(OC)c1 | -2 | 1 | 240
COc1cccc(NC(=O)N2CCN(c3cccc(C)c3)C(C)C2)c1 (configuration not stated) | 99* | 3 | 288
O=C(CN1C(=O)C2CC=CCC2C1=O)Nc1ccccc1N1CCCC1 (configuration not stated) | ? | 0 | 343
COC(=O)c1sc(-c2ccccc2)cc1NC(=O)C1CC1 | -9 | -3 | 244
COc1ccc(C(=O)Nc2ccccc2N2CCCC2)cc1S(=O)(=O)N1CCOCC1 | 98* | 0 | 457
COc1cccc(/C=C2\SC(=S)N(C(C)C(=O)NC3C=CS(=O)(=O)C3)C2=O)c1 (configuration not stated) | 62 | -6 | 95
ClN=C1C=CC=CC1=NCl | · | 6 | ·
Cc1ccc(-n2nc(C)c(NC(=O)CCl)c2C)cc1C | 8 | 48* | 126
CN(CCCS(=O)(=O)[O-])c1ccc(/C=C/c2ccc3ccccc3[n+]2C)cc1 | 16 | 1 | 170
CC(=O)Nc1ccc(-c2csc(N/N=C(/C)c3ccccc3)n2)cc1 | 99* | 1 | 395
Cc1cc(NC(=O)CSc2nccn2-c2ccc(F)cc2)no1 | -18 | -1 | 331
O=C(O)c1cccc(N2C(=O)CSC2=S)c1 | 79* | 2 | 164
COc1cc(NC(=O)CSc2nnnn2-c2ccccc2)cc(OC)c1OC | 0 | -1 | 436
CC(=O)n1cc(N(C(=O)CCl)c2ccc([N+](=O)[O-])cc2)c2ccccc21 | 40 | 13 | 414
COc1cc2c(cc1OC)C(c1cccc([N+](=O)[O-])c1)N(C(=O)c1ccc(F)cc1)CC2 (configuration not stated) | -1 | 4 | 262
O=C(O)c1cccc(Cn2c(Cl)c(/C=N/NC(=O)c3ccccc3Cl)sc2=O)c1 | 28 | 2 | 125
O=C1Nc2ccccc2N(O)N1c1cc(-c2ccccc2Cl)no1 | 20 | -6 | i
SMILES | ALR H2O2 inh | N-glyco inh | T cell modulator
CC(C)CC1C(=O)N(Cc2cn(CC3CCCCC3)nn2)CCS(=O)(=O)N1Cc1ccc(-c2ccc(F)nc2)cc1 (configuration not stated) | · | 0 | ·
Cc1ccc(NC(=O)CSc2ccc3c(c2)OCCO3)nc1 | 98* | 0 | 150
Oc1ccc2c(c1)oc1cc(O)ccc12 | 99* | -1 | 430
CC(C)C(OC(=O)c1nsc(Cl)c1Cl)C(=O)NCC1CCCO1 (configuration not stated) | -1 | 3 | 646
Cn1cc(C(CC(=O)O)C(=O)O)c2ccccc21 (configuration not stated) | -4 | -1 | 270
COc1ccc([N+](=O)[O-])cc1NC1CCCCC1 | 99* | -5 | 185
O=C(NCc1nnc(SCC(=O)N2CCCCC2)o1)c1c(F)cccc1Cl | 4 | 1 | 354
COc1ccc(OC)c(-c2nnc3n2N=C(c2ccc(OC)c(OC)c2)CS3)c1 | -3 | ? | 207
CC(C)CC(=O)Nc1ccc(Nc2ccccc2)cc1 | 99* | 0 | 396
Nc1nnc(SCC(=O)N2CCN(c3ccccc3)CC2)s1 | 99* | 0 | 787
C=CCn1c(-c2cc(OC)cc(OC)c2)n[nH]c1=S | 96* | 0 | 306
COc1ccc(-c2n[nH]c(C)c2-c2ccc(Cl)cc2)c(O)c1 | 21 | -5 | 377
O=C(O)Cc1cccc(=O)c(O)c1C(=O)O | · | 2 | ·
CCOc1cc(-c2cc(-c3ccccc3)nc(N)c2C#N)ccc1O | 95* | 37* | 545
Cn1c(=O)c2c(nc3n2CC(O)CN3c2ccc(O)cc2)n(C)c1=O (configuration not stated) | 99* | -2 | 250

Source: PubChem BioAssay (several laboratories)
